EBNA-1 inhibitor = blocks EBNA-1 binding to DNA. actives 0.34% (n = 300,000). EBNA-1 DNA binding, fluorescence polarization. inhibition, % at 14.8 µM; in the data active = inhibition above about 28%
ZTA DNA inh = ZTA (EBV) inhibition in EBNA-1 counter-screen; P03206; ZTA-DNA binding, fluorescence polarization; inhibition, % at 11 µM; actives 0.15% (n = 320,000); AID 2234; in the data active = inhibition above about 33%
PP1 inh = PP1-alpha (human) inhibition in PP5 counter-screen. purified PP1alpha, OMFP fluorescence. P62136. inhibition, % at 6.7 µM. actives 0.9% (n = 320,000);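 active = inhibition above the mean inhibition of all tested compounds plus 3 SD, computed separately for each screening campaign, cut at about 15% in these data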
PP5 primary = inhibitors of human protein phosphatase 5 (PP5). purified PP5c, OMFP substrate fluorescence. inhibition, % at 6.7 µM. actives 0.18% (n = 320,000);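 active = inhibition above the campaign's mean inhibition across all tested compounds plus 3 SD, cut at about 9.5% in these data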;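 note: 0% = DMSO only and 100% = 100 µM cantharidin control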
Target sequence (P53041 whole entry, looked up): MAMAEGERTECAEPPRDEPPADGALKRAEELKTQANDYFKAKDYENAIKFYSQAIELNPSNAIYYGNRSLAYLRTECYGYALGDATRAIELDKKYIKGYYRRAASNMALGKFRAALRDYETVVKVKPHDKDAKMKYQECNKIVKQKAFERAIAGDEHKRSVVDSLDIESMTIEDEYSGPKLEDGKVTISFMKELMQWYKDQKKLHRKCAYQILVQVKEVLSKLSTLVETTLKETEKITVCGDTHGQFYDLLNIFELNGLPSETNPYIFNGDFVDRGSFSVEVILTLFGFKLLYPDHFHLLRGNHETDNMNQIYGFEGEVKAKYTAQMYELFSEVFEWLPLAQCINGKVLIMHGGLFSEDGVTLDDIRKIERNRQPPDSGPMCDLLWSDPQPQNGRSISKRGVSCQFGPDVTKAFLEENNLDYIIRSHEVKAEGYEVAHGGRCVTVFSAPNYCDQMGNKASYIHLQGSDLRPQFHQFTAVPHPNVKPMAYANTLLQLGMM
core dimer inh = HCV core protein dimerization inhibition | TR-FRET GST/Flag-core106 dimerization, 1536-well | inhibition, % at 5 µM | actives 0.33% (n = 300,000) | AID 1899;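 active = inhibition above the mean of all tested compounds plus 3 SD, set per screening campaign, cut at about 45% in these data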
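Assay system: tagged HCV core106 pair (GST and Flag); medium: KF-containing HEPES buffer, pH 7.45, DTT, CHAPS, BSA; also added: Eu donor and XL665 acceptor anti-tag antibodies; dosing: 5 µM single dose; timing: compound-protein-antibody incubation 4 h at 22.5 °C; signal: TR-FRET 671 and 617 nm emission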
* hit, by the source's call; . = not tested or not shown. Most compounds without a hit are left out; they make up all but 1.7% or so of the library.

SMILES | EBNA-1 inhibitor | ZTA DNA inh | PP1 inh | PP5 primary | core dimer inh
Cc1ccc(-c2nc(C(=O)NCCCN3CCOCC3)cc3c2[nH]c2ccccc23)cc1 | -14 | 2 | 15* | 8 | 0
CCc1ccccc1Oc1ccc(S(=O)(=O)N2CCN(C)CC2)cn1 | -1 | 8 | -5 | 0 | -2
c1ccc(Nc2nc(NCc3ccco3)c3ccccc3n2)cc1 | -7 | 4 | 16* | 1 | -3
Clc1cccc(CSc2nnc(-c3cccnc3)n2Cc2ccco2)c1 | 4 | 0 | -2 | 0 | 4
Cc1onc(-c2ccccc2)c1C(=O)NNC(=S)NC(=O)/C=C/c1ccccc1 | 2 | 9 | 14 | 4 | 9
O=C(N/N=C/c1ccc2cccc(OCc3ccccc3)c2n1)c1ccc(Br)cc1 | 18 | 5 | 17* | 1 | 21
Cc1cc([N+](=O)[O-])nn1Cc1ccc(C(=O)N/N=C/c2ccc(O)cc2O)cc1 | -12 | 19 | 16* | -3 | -9
O=C(CSc1nnc(-c2ccco2)o1)c1ccc[nH]1 | 3 | 7 | 2 | 0 | 63*
COCCNC(=O)c1ccccc1NC(=O)CSc1ccc(C)cc1 | -18 | -4 | -5 | 1 | -1
COC(=O)CCCC1=CC2=CC(=O)C(C)(OC(=O)c3cccs3)C(=O)C2=CN1Cc1ccc2c(c1)OCO2 (stereo not given) | -3 | 16 | 18* | 2 | 30
O=c1nc(/C=C/c2cccn2-c2ccc([N+](=O)[O-])cc2)cc(C(F)(F)F)[nH]1 | 12 | 3 | 5 | 0 | 61*
C=CCn1c(C)cc(C2=NNC(=NCc3ccccc3)SC2)c1C | 16 | 16 | 6 | 8 | 6
CCOc1cccc(-c2c(C(=O)N/N=C/c3ccoc3)nnn2-c2nonc2N)c1 | -1 | 9 | -1 | 0 | 1
COc1ccc(N2C(=O)[C@@H]3[C@H](C2=O)[C@H](C(=O)c2ccc(OC(C)=O)cc2)N2N=CC=C[C@@H]32)cc1 | 1 | -6 | 3 | -1 | 46*
Cc1nnc(N2C(=O)C(=O)/C(=C(/O)c3ccc4c(c3)OCCO4)C2c2ccc([N+](=O)[O-])cc2)s1 (stereo not given) | -6 | -8 | 9 | 0 | 48*
O=S(=O)(c1ccc(Oc2ncnc3scc(-c4ccccc4)c23)cc1)N1CCOCC1 | 2 | 14 | 8 | 5 | 50*
COc1cccc(CN(C(=O)c2cccs2)C2CCS(=O)(=O)C2)c1 (stereo not given) | 1 | -11 | 0 | -2 | 2
Cc1cc(C(=O)OCC(=O)c2ccc(Cl)c([N+](=O)[O-])c2)c2cccc(C)c2n1 | 0 | 6 | 2 | 1 | 46*
CC(=O)n1cc(CO)c2ccccc21 | 3 | 4 | -2 | 1 | -1
COc1ccc(CN2C(=O)C(CC(C)C)Nc3ncnc(N4CCOCC4)c32)cc1 (stereo not given) | 5 | -31 | -1 | 4 | -4
Cc1cc(N/N=C/c2cccc(Cl)c2)nc(NCc2ccccc2)n1 | -1 | -4 | 15* | 2 | -8
COc1cccc(OCC(O)CN2CCC(CN3C(=O)c4cccc5cccc(c45)C3=O)CC2)c1 (stereo not given) | -22 | 7 | -4 | 8 | -4
Cc1ccc(/C(O)=C2/C(=O)C(=O)N(c3ccccn3)C2c2ccc([N+](=O)[O-])cc2)cc1 (stereo not given) | 11 | 3 | 16* | -1 | 18
COCCNC(=O)NC(=O)COC(=O)c1cc([N+](=O)[O-])ccc1Sc1nc(C)cs1 | -4 | 2 | 2 | 0 | -1
CCN(CC)S(=O)(=O)c1ccc(NC(=O)c2ccc(OCC3CCCO3)cc2)cc1 (stereo not given) | . | 7 | -1 | 2 | .
SMILES | EBNA-1 inhibitor | ZTA DNA inh | PP1 inh | PP5 primary | core dimer inh
O/N=C\c1ccccc1Oc1ccc(F)cc1 | 3 | -8 | 0 | -1 | -5
O=C(NCCC1CCCCN1S(=O)(=O)c1ccc(F)cc1)C(=O)NCC1CCCO1 (stereo not given) | 6 | 3 | -2 | -2 | -4
CCc1nnc(NC(=O)c2ccc(S(=O)(=O)N3CCc4ccccc4C3)cc2)s1 | 1 | 8 | -4 | 0 | 4
CCOC(=O)c1cc(-c2ccc(OC)cc2)nn1-c1ccccc1C(=O)O | -2 | -7 | 17* | -1 | 10
Cc1ccc(NC(=S)N(Cc2ccc(Cl)cc2)Cc2ccc(C(=O)O)cc2)cc1Cl | -10 | 5 | 17* | 6 | 24
COc1ccccc1OCc1nnc(SCC(=O)c2cc(Cl)ccc2OC)o1 | -13 | -25 | 17* | 3 | 4
Cc1ccc(CN2CC(C(=O)Nc3cc(C)ccn3)CC2=O)cc1 (stereo not given) | 3 | -4 | -5 | 2 | 0
CC(C)[C@H](NC(=O)N1c2ccccc2NC(=O)[C@@H]1C(C)C)C(=O)N1CCC[C@H]1C(=O)O | 1 | 8 | 3 | 3 | -4
CCc1cccc2c1NC(=O)[C@]21[C@@H]2C(=O)N(Cc3ccccc3)C(=O)[C@@H]2[C@@H]2CCCN21 | -3 | -2 | 1 | 0 | 55*
Cc1ccc(C2C(C(=O)c3cc4ccccc4o3)=C(O)C(=O)N2CCN2CCOCC2)cc1 (stereo not given) | 0 | 5 | 14 | 2 | 12
CS(=O)(=O)c1ccccc1-c1nnc(NC(=O)c2cccc(N3C(=O)CCC3=O)c2)o1 | -6 | -4 | -1 | 1 | 0
COc1ccc(-n2c(SCC(=O)Nc3nccs3)nc3sc4c(c3c2=O)CCN(C)C4)cc1 | -6 | -6 | 11 | 2 | 26
CC1CCCCC1NC(=O)COC(=O)c1c2c(nc3ccccc13)/C(=C/c1ccco1)CC2 (stereo not given) | 10 | -10 | 12 | 2 | 97*
C#CCOCCOCCOCCNc1nc(N2CCN(C(=O)CCCCCCCCCCNC(=O)[C@H]([C@@H](C)CC)n3cc(CCCCN=C(N)N)nn3)CC2)nc(N2CCN(C(=O)CCCCCCCCCCNC(=O)[C@H](CCCCN)n3cc(C[C@@H](C)CC)nn3)CC2)n1 | 3 | 126* | 71* | 9 | 0
CN(C[C@H](Cc1ccccc1)N(C[C@H](Cc1cccc2ccccc12)N(CCc1ccccc1)N=O)N=O)N=O | 0 | 3 | 16* | 4 | 26
CCOCCCNC(=O)c1ccc(Cn2c(=O)[nH]c3ccsc3c2=O)cc1 | -1 | -4 | 3 | 0 | -4
CC(=O)NC(c1cccs1)c1cc(F)c2cccnc2c1O (stereo not given) | . | -9 | -6 | 0 | .
O=P(c1ccccc1)(c1ccccc1)c1nc(-c2ccc(Cl)cc2)oc1N1CCOCC1 | 2 | -16 | 4 | 5 | 2
COc1ccc(C2(C)NC(=O)N(CC(=O)Nc3ccc(C)cc3Br)C2=O)cc1OC (stereo not given) | -14 | 7 | 3 | 1 | -8
CC12CCC(c3c(C(=O)O)nn(-c4ccc(F)cc4)c31)C2(C)C (stereo not given) | -17 | 9 | 15* | 1 | 7
CC(C)(C)C(=O)COC(=O)c1c2c(nc3ccccc13)CCC2 | -1 | -16 | -1 | 0 | 54*
CC(=O)c1ccc(NC(=S)NCc2ccc(Cl)cc2Cl)cc1 | -14 | 8 | 3 | 6 | 8
CCc1ccc(NC(=O)c2ccc3c(c2)C(=O)N(Cc2ccco2)C3=O)cc1 | 17 | 11 | -1 | 0 | 56*

Screens (PubChem)
